Our source for the k cat, Ratio and Km values is ChEMBL document CHEMBL1122621, “Antihypertensive activities of phenyl aminoethyl sulfides, a class of synthetic substrates for dopamine beta-hydroxylase” (J Med Chem, 1984).

Data set [1] deals with T1, Dopamine beta-hydroxylase (Bos taurus) (UniProt P15101).
T1 sequence (whole entry): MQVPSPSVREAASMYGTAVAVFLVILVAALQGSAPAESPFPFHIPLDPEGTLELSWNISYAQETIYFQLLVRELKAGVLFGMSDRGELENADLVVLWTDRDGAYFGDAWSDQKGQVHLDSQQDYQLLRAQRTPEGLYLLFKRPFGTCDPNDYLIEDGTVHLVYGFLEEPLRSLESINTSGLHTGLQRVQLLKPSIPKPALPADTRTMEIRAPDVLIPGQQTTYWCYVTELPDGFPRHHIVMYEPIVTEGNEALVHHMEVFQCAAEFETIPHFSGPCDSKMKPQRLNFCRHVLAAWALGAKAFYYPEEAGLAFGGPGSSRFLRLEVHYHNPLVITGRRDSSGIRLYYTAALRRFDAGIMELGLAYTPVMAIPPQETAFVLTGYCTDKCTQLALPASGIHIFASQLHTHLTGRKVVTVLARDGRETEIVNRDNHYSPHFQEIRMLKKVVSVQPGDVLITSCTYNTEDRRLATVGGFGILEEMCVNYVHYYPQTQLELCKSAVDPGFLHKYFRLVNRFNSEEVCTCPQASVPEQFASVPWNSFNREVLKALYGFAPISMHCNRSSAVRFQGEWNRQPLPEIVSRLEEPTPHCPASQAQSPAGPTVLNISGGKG
Description: Compound was evaluated as substrate for Dopamine beta hydroxylase (DBH) from bovine adrenals and the enzymatic kinetic constant was reported as Kcat.

The nature of data set [2]: Ratio of the kinetic parameter Kcat to the Km on substrate […] from bovine adrenals. The class given is tissue-based. Conditions: Adrenal gland.
In data set [3] the target is T2, Monoamine oxidase (Bos taurus, UniProt P56560+P21398).
T2 sequence (P56560 whole entry): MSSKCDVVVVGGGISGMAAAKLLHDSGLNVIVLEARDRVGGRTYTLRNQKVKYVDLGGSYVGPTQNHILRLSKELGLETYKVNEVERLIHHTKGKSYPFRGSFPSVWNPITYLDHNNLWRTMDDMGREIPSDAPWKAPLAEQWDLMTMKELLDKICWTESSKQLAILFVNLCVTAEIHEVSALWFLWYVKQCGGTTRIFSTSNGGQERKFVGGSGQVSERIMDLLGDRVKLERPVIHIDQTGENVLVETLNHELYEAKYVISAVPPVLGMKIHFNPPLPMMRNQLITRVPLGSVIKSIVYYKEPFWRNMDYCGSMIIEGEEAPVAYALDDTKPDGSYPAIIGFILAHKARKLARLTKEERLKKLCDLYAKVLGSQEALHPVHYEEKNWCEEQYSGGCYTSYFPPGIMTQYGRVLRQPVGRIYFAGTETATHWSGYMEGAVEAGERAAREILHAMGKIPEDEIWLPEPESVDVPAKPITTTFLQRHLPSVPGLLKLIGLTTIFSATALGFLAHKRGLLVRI
T2 sequence (P21398 whole entry): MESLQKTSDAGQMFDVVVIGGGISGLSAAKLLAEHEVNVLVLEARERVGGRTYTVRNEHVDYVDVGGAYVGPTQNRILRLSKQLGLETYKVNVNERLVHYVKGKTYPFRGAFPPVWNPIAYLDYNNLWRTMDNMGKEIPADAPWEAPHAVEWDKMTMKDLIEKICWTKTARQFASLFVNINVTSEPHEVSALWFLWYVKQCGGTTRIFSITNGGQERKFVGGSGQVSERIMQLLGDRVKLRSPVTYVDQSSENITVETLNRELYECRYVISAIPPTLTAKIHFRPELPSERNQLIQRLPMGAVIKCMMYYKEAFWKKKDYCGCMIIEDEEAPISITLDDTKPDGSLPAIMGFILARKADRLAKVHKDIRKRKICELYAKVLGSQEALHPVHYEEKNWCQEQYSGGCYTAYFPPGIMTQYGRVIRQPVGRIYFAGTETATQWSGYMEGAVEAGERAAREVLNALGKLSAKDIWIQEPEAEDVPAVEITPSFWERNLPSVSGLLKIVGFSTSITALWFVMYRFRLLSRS
Description: Compound was evaluated as substrate for monoamine oxidase (MAO) from bovine […] and the enzymatic kinetic constant was reported as Kcat. The class given is protein assay. As to conditions: cattle. In outline: (§1)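 Bovine MAO, a mixed A/B isozyme preparation, commercial. Oxygen monitor assay in 0.1 M potassium phosphate pH 7.2, air-saturated, 37 °C. kcat and Km from computer fit to hyperbolic Michaelis-Menten equation. kcat based on total protein, assuming MW 290 000.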

A further data set addresses T3, monoamine oxidase (MAO) (Bos taurus, UniProt P21398+P56560).
T3 sequence (P56560 whole entry): T2 sequence (P56560 whole entry)
T3 sequence (P21398 whole entry): T2 sequence (P21398 whole entry)
Briefly: Compound was evaluated as substrate for monoamine oxidase (MAO) from bovine […] and the enzymatic kinetic constant was reported as Km. Conditions: cattle. Format: protein assay. Put shortly:
as §1

Data set [4] in a line: Ratio of the kinetic parameter Kcat to the Km on substrate dopamine monoamine oxidase.
Data set [5] has as its target T2, Monoamine oxidase. Briefly: Compound was evaluated as substrate for monoamine oxidase (MAO) from bovine […] and the enzymatic kinetic constant was reported as Km; c = Compounds displayed no trace of substrate activity even at high enzyme concentrations. Format: protein assay. Conditions: cattle. In outline: as §1
Data set [6] in a line: Ratio of the kinetic parameter Kcat to the Km on substrate dopamine monoamine oxidase; c = Compounds displayed no trace of substrate activity even at high enzyme concentrations.
Data set [7] deals with T2, Monoamine oxidase. Description: Compound was evaluated as substrate for monoamine oxidase (MAO) from bovine […] and the enzymatic kinetic constant was reported as Kcat; c = Compounds displayed no trace of substrate activity even at high enzyme concentrations. As to conditions: cattle. The class given is protein assay. In outline:
as §1

Substrate in data set [8]: NCCSc1ccc(O)cc1
Description: (§2) Compound was evaluated as substrate for Dopamine beta hydroxylase (DBH) from bovine adrenals and the enzymatic kinetic constant was reported as Km. Format: tissue-based. Conditions: Adrenal gland.

Substrate in data set [9]: CC(N)CSc1ccc(O)cc1
The description is as §2. The class given is tissue-based. Conditions: Adrenal gland.

Substrate in data set [10]: NCCCc1ccccc1
Described as §2. Format: tissue-based. As to conditions: Adrenal gland.

Substrate in data set [11]: CC(N)CSc1ccccc1
The description is as §2. The class given is tissue-based. Conditions: Adrenal gland.

Substrate in data set [12]: NCCc1ccc(O)cc1
Described as §2. The class given is tissue-based. Conditions: Adrenal gland.

Substrate in data set [13]: NCCc1ccccc1
The description is as §2. Format: tissue-based. As to conditions: Adrenal gland.

Substrate in data set [14]: NCCSc1ccccc1
Described as §2. Format: tissue-based. Conditions: Adrenal gland.

In the case of `NCCCc1ccccc1`, the k cat in data set [1] stood at 12 s⁻¹; on Monoamine oxidase [3] it was 0.17 s⁻¹. Further, the Ratio in data set [2] amounted to 590 M⁻¹ s⁻¹; in data set [4], 580 M⁻¹ s⁻¹. The Km (in general, the concentration of substrate that gives half-maximal velocity) on monoamine oxidase (MAO) was found to be 0.29 mM.

Consider `CC(N)CSc1ccc(O)cc1` (racemic), for which the Km entry at Monoamine oxidase [5] is “No activity”. The Ratio entry in data set [6] was “No activity”; in data set [2], 6700 M⁻¹ s⁻¹. The k cat in data set [1] is 44 s⁻¹; on Monoamine oxidase [7] it was “No activity”.

As to `NCCc1ccc(O)cc1`, in data set [1], the k cat turned out to be 85 s⁻¹. Moreover, the Ratio in data set [2] was found to be 42000 M⁻¹ s⁻¹.

Consider `NCCSc1ccccc1`, for which the k cat in [1] stood at 39 s⁻¹; at Monoamine oxidase [3], 0.43 s⁻¹. The values for the Ratio in data set [2] and in [4] were 2300 M⁻¹ s⁻¹ and 7300 M⁻¹ s⁻¹, respectively. Also, the Km on monoamine oxidase (MAO) came to 0.055 mM.

Take `NCCSc1ccc(O)cc1`: the results for the k cat (in data set [1]; at Monoamine oxidase [3]) were 36 s⁻¹ and 0.22 s⁻¹, respectively. The results for the Ratio in [2] and in data set [4] were 8300 M⁻¹ s⁻¹ and 4500 M⁻¹ s⁻¹, respectively. Besides, the Km on monoamine oxidase (MAO) stood at 0.049 mM.

For the molecule `NCCc1ccccc1` [PHENETHYLAMINE], the results for the k cat (in [1]; at Monoamine oxidase [3]) were 65 s⁻¹ and 0.23 s⁻¹, respectively. Moreover, the Ratio in data set [2] is 9300 M⁻¹ s⁻¹; in data set [4], 100 M⁻¹ s⁻¹. On monoamine oxidase (MAO), the Km worked out at 2.2 mM.

Turning to `CC(N)CSc1ccccc1` (racemic), the Km entry at Monoamine oxidase [5] is listed as “No activity”. Besides, the values for the Ratio entry in data set [6] and in [2] were “No activity” and 1000 M⁻¹ s⁻¹, respectively. Besides, the k cat in data set [1] was 20 s⁻¹; at Monoamine oxidase [7], “No activity”.

B1: Dopamine beta-hydroxylase (Bos taurus), P15101 (protein)
chain: T1 sequence (whole entry)
Regarding B1, the Km in [8] is 4.4 mM; in [9], 6.5 mM; in data set [10], 20.4 mM; in data set [11], 19.1 mM; in data set [12], 2 mM; in [13] it was 7 mM. In addition, the Michaelis-Menten constant (Km) in data set [14] came to 17.2 mM.
